Assay results from ChEMBL document CHEMBL4364301 (Eur J Med Chem, 2019).

Legend:
[1] = target: Voltage-gated inwardly rectifying potassium channel KCNH2 (Homo sapiens, UniProt Q12809); assay: Inhibition of human ERG expressed in CHO cells by whole-cell voltage-clamp analysis; format: cell-based
In short: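 CHO cells expressing hERG were held in Dulbecco's PBS with Ca/Mg, pH 7–7.2, at room temperature. Tail currents were recorded by automated whole-cell voltage clamp after 300 s exposure. […] Quinidine served as positive control and 0.25% DMSO buffer as negative control.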

[2] = tested on: DU-145; assay: Antiproliferative activity against human DU145 cells assessed as reduction in cell growth incubated for 96 hrs by propidium iodide based 2D monolayer assay; format: functional
In short: (§1)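 After 24 h recovery, compound in medium or medium alone (control wells) was added at 10 half-log concentrations from 0.0032 to 100 µM, in triplicate, with at most 0.3% DMSO. After 96 h, wells were PBS-washed, stained with 7 µg/ml PI and 0.1% Triton X-100, and fluorescence read at 530/620 nm. IC50 came from a 4-parameter fit, geometric mean.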

[3] = tested on: LNCaP; assay: Antiproliferative activity against human LNCAP cells assessed as reduction in cell growth incubated for 96 hrs by propidium iodide based 2D monolayer assay; format: functional; in short: as §1
[4] = tested on: CWR22R; assay: Antiproliferative activity against human 22Rv1 cells assessed as reduction in cell growth incubated for 96 hrs by propidium iodide based 2D monolayer assay; format: functional; in short: as §1
[5] = Metabolic stability in liver microsomes (unknown origin) assessed as half life at 3 uM measured upto 45 mins in presence of NADPH by LC-MS/MS analysis; format: ADME, Microsome
In short: (§2)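 Pooled liver microsomes at 0.5 mg/mL protein in 0.1 M phosphate buffer pH 7.4 were incubated with 3 μM compound (0.25% DMSO) at 37 °C. Reactions were started with 1 mM NADPH and sampled at 0, 5, 15, 30 and 45 min. A minus-NADPH control ran for 45 min. Reactions were quenched in methanol and analysed by LC-MS/MS to give CLint and t1/2.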

[6] = Metabolic stability in liver microsomes (unknown origin) assessed as intrinsic clearance per mg of protein at 3 uM measured upto 45 mins in presence of NADPH by LC-MS/MS analysis; format: ADME, Microsome; settings: read-out: CLH; in short: as §2
[7] = tested on: VCaP; assay: Antiproliferative activity against human VCaP cells assessed as reduction in cell growth incubated for 96 hrs by propidium iodide based 2D monolayer assay; format: functional
In short: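 VCaP cells in RPMI 1640 with 10% FCS at 37 °C, 5% CO2, seeded 4,000–20,000 cells/well and left 24 h before dosing. Compounds from DMSO stocks were diluted in half-log steps in medium, 10 concentrations 0.0032–100 μM, triplicate wells, max 0.3% DMSO. After 96 h, cells were washed, stained with 7 μg/ml propidium iodide plus 0.1% Triton X-100 for 1–2 h at room temperature, and fluorescence read at ex 530/em 620 nm.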

[8] = Protein binding in human plasma; format: ADME, cell-free; settings: read-out: PPB (converted)

Voltage-gated inwardly rectifying potassium channel KCNH2, sequence (Q12809 whole entry): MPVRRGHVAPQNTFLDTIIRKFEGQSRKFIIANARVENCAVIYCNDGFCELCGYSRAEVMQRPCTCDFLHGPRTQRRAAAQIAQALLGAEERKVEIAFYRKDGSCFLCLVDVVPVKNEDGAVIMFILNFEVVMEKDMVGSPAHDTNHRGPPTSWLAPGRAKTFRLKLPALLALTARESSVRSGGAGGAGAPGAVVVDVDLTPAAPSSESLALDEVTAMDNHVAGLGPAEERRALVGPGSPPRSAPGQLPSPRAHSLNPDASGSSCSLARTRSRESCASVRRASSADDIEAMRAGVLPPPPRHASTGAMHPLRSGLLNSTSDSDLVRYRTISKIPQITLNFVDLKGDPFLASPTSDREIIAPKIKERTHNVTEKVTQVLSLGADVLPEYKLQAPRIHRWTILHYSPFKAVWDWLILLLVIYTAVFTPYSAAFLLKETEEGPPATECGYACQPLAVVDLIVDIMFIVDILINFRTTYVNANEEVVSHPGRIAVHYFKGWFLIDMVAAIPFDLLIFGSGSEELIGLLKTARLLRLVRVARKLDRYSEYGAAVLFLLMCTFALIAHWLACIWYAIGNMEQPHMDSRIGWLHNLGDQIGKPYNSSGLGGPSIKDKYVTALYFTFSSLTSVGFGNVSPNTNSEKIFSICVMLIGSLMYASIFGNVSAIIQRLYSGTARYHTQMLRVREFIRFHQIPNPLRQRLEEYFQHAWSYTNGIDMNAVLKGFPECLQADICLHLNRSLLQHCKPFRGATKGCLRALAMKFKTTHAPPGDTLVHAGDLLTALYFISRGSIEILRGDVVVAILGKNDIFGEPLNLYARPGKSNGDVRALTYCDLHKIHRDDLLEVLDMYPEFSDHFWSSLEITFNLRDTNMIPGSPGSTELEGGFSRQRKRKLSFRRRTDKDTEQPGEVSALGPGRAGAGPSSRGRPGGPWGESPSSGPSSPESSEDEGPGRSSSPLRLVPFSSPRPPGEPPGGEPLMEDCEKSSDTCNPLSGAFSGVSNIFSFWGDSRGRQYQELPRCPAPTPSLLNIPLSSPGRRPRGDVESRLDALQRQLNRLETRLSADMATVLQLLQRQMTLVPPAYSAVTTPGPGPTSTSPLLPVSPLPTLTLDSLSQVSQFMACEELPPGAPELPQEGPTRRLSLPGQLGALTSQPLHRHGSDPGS

**Q.** For `C[C@](O)(CS(=O)(=O)c1ccc(F)cc1)C(=O)Nc1ccc(C#N)c(C(F)(F)F)c1` [(R)-BICALUTAMIDE], which IC50 [1] is on record?
**A.** The IC50 was greater than 25 µM.

**Q.** What about the Activity [2] of the same compound?
**A.** Its Activity is “Dose-dependent effect”.

**Q.** What about the IC50 ([2]; DU-145, 96 h) of the same compound?
**A.** The IC50 was 45.4 µM.

**Q.** What about the Activity [3] of the same compound?
**A.** Its Activity is “Dose-dependent effect”.

**Q.** What about the Activity [4] of the same compound?
**A.** Its Activity is “Dose-dependent effect”.

**Q.** What about the half-life at 3 µM [5] of the same compound?
**A.** Its half-life at 3 µM is 3.57 h.

**Q.** And the microsomal CLint at 3 µM [6]?
**A.** Its microsomal CLint at 3 µM is 6.48 µL/min/mg.

**Q.** And the Activity [7]?
**A.** Its Activity is “Dose-dependent effect”.

**Q.** What about the IC50 [7] of the same compound?
**A.** Its IC50 is 51.6 µM.

**Q.** What about the fraction unbound [8] of the same compound?
**A.** Its fraction unbound is 0.02.
